Data: ChEMBL document CHEMBL1158120, “Cytotoxic oxygenated triterpenoid saponins from Symplocos chinensis” (J Nat Prod, 2006)

Columns and labels:
Assay type in all cases: functional, cell-based
BGC-823 = assay: Cytotoxicity against human BGC-823 cells by MTT assay
Outline: (§1)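 MTT read-out of tumour-cell viability. IC50 values in µM are reported as means of three independent experiments.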

Bel-7402 = assay: Cytotoxicity against human Bel-7402 cells by MTT assay; outline: as §1
HCT-8 = assay: Cytotoxicity against human HCT8 cells by MTT assay; outline: as §1
A2780 = assay: Cytotoxicity against human A2780 cells by MTT assay; outline: as §1
A549 = assay: Cytotoxicity against human A549 cells by MTT assay; outline: as §1

Compound | IC50 (BGC-823) | IC50 (Bel-7402) | IC50 (HCT-8) | IC50 (A2780) | IC50 (A549)
CC(C)=CCC/C(C)=C\C(=O)O[C@H]1[C@H](OC(=O)C(C)C)[C@]2(CO)[C@H](O)[C@H](O)[C@]3(C)C(=CC[C@@H]4[C@@]5(C)CC[C@H](O)C(C)(C)[C@@H]5CC[C@]43C)[C@@H]2CC1(C)C | > 10 µM | > 10 µM | > 10 µM | > 10 µM | > 10 µM
CC(C)=CCC/C(C)=C\C(=O)O[C@H]1CC(C)(C)C[C@H]2C3=CC[C@@H]4[C@@]5(C)CC[C@H](O)C(C)(C)[C@@H]5CC[C@@]4(C)[C@]3(C)[C@@H](O)[C@@H](O)[C@@]12CO | > 10 µM | > 10 µM | > 10 µM | > 10 µM | > 10 µM
CCC(C)C(=O)O[C@H]1[C@H](OC(=O)/C=C(\C)CCC=C(C)C)C(C)(C)C[C@H]2C3=CC[C@@H]4[C@@]5(C)CC[C@H](O[C@@H]6O[C@H](C(=O)O)[C@@H](O)[C@H](O)[C@H]6O[C@@H]6O[C@H](CO)[C@@H](O)[C@H](O)[C@H]6O)C(C)(C)[C@@H]5CC[C@@]4(C)[C@]3(C)[C@@H](O)[C@@H](O)[C@]21CO (some centres undefined) | > 10 µM | > 10 µM | > 10 µM | 1.9 µM | > 10 µM
CC1(C)C[C@H](O)[C@]2(CO)[C@H](O)[C@H](O)[C@]3(C)C(=CC[C@@H]4[C@@]5(C)CC[C@H](O)C(C)(C)[C@@H]5CC[C@]43C)[C@@H]2C1 | > 10 µM | > 10 µM | > 10 µM | > 10 µM | > 10 µM
COc1cccc2c1C(=O)c1c(O)c3c(c(O)c1C2=O)C[C@@](O)(C(=O)CO)C[C@@H]3O[C@H]1C[C@H](N)[C@H](O)[C@H](C)O1 [DOXORUBICIN] | 1 µM | 1 µM | 0.8 µM | 0.1 µM | –
CC1(C)C[C@H]2C3=CC[C@@H]4[C@@]5(C)CC[C@H](O)C(C)(C)[C@@H]5CC[C@@]4(C)[C@]3(C)[C@@H](O)[C@@H](O)[C@@]2(CO)[C@@H](O)[C@@H]1O [R1-barrigenol] | > 10 µM | > 10 µM | > 10 µM | > 10 µM | > 10 µM
CCCCOC(=O)[C@H]1O[C@@H](O[C@H]2CC[C@]3(C)[C@H]4CC=C5[C@@H]6CC(C)(C)[C@@H](OC(=O)/C=C(/C)CCC=C(C)C)[C@H](OC(=O)C(C)CC)[C@]6(CO)[C@H](O)[C@H](O)[C@@]5(C)[C@]4(C)CC[C@H]3C2(C)C)[C@H](O[C@@H]2O[C@H](CO)[C@@H](O)[C@H](O)[C@H]2O)[C@@H](O)[C@@H]1O[C@@H]1O[C@@H](CO)[C@H](O)[C@H]1O (some centres undefined) [SYMPLOCOSOSIDE C] | 4.3 µM | 1.5 µM | 2.9 µM | 1.3 µM | > 10 µM
CCCCOC(=O)[C@H]1O[C@@H](O[C@H]2CC[C@]3(C)[C@H]4CC=C5[C@@H]6CC(C)(C)[C@@H](OC(=O)/C=C(\C)CCC=C(C)C)[C@H](OC(=O)C(C)CC)[C@]6(CO)[C@H](O)[C@H](O)[C@@]5(C)[C@]4(C)CC[C@H]3C2(C)C)[C@H](O[C@@H]2O[C@H](CO)[C@@H](O)[C@H](O)[C@H]2O)[C@@H](O)[C@@H]1O[C@@H]1O[C@@H](CO)[C@H](O)[C@H]1O (some centres undefined) [SYMPLOCOSOSIDE D] | > 10 µM | 1.89 µM | > 10 µM | 1.74 µM | > 10 µM
CCCCOC(=O)[C@H]1O[C@@H](O[C@H]2CC[C@]3(C)[C@H]4CC=C5[C@@H]6CC(C)(C)[C@@H](OC(=O)/C=C/c7ccccc7)[C@H](OC(=O)C(C)CC)[C@]6(CO)[C@H](O)[C@H](O)[C@@]5(C)[C@]4(C)CC[C@H]3C2(C)C)[C@H](O[C@@H]2O[C@H](CO)[C@@H](O)[C@H](O)[C@H]2O)[C@@H](O)[C@@H]1O[C@@H]1O[C@@H](CO)[C@H](O)[C@H]1O (some centres undefined) [SYMPLOCOSOSIDE E] | > 10 µM | 1.7 µM | > 10 µM | 1.7 µM | > 10 µM
